Measured values gathered from unrelated publications.
Compare with care: the assays were run in different laboratories.
Target: Mitogen-activated protein kinase kinase kinase 20 (MAP3K20, Homo sapiens, UniProt Q9NYL2)

Structure (SMILES) | read-out | technique | concentration | remaining binding
c1cncc(-c2cccc(Nc3nccc(NC4CCCCC4)n3)c2)c1 | binding | competition with immobilised ligand | 10 µM | 93%
Cc1cnn2ncc(-c3ccnc(N(C)C)n3)c2c1 | binding |  | 1 µM | 95%
O=C(NCCCN1CCOCC1)c1ccc(Nc2ncc(Cl)c(-c3ccc(Cl)s3)n2)cc1 | binding | competition with immobilised ligand | 1 µM | 69%
CN(C)c1nccc(-c2cnc3ncccn23)n1 | binding |  | 1 µM | 89%
CO[C@@H](C)c1c(Nc2ccc([C@@H](N(C)C(=O)C3CCS(=O)(=O)CC3)C(F)(F)F)cc2)cnc2cc(Cl)nn12 | cell-free assay | competition with immobilised ligand | 1 µM | 100%
CN(CCCC(F)(F)F)c1nccc(-c2cnn3ncccc23)n1 | binding |  | 1 µM | 88%
O=c1nc(-c2ccccn2)sc2ccccc12 | binding | competition with immobilised ligand | 1 µM | 87%
O=C(Nc1c[nH]nc1C(=O)NC1CCNCC1)c1cc(F)cc(F)c1 | binding | competition with immobilised ligand | 1 µM | 100%
Cc1c(NC(=O)c2cc(C(N)=O)nc3cc(F)ccc23)c(C(F)(F)F)nn1Cc1ccc(C(C)(C)C)cc1 | cell-free assay | competition with immobilised ligand | 1 µM | 100%
O=C(c1ccc(Nc2nccc(-c3cc4ccccc4s3)n2)cc1)N1CCC(N2CCCC2)CC1 | binding | competition with immobilised ligand | 1 µM | 69%
N[C@@H]1CCN(c2nccc(-c3cnn4ncccc34)n2)C1 | binding |  | 1 µM | 100%
FC(F)(F)Oc1cccc(-c2cnc3ccc(-c4ccncc4)nn23)c1 | binding | competition with immobilised ligand | 5 µM | 20%
O=C(O)[C@@H]1[C@@H](Cn2nnc3ccccc3c2=O)CC[C@H]1C(=O)c1ccc(OCCC2CCOCC2)cc1 | cell-free assay | competition with immobilised ligand | 1 µM | 91%
c1cnn2ncc(-c3ccnc(N4CCC45COC5)n3)c2c1 | binding |  | 1 µM | 100%
CCOC(=O)c1cc2cc(-c3cc(C(=O)NCc4ccc(C(=O)O)cc4)nn3C)ccc2[nH]1 | cell-free assay | competition with immobilised ligand | 0.1 µM | 87%
O=C(c1ccc(Nc2ncc(Cl)c(-c3ccc(Cl)s3)n2)cc1)N1CCC(N2CCCC2)CC1 | binding | competition with immobilised ligand | 1 µM | 65%
C[C@H]1CCN(c2nccc(-c3cnn4ncccc34)n2)C1 | binding |  | 1 µM | 97%
CNC(=O)[C@@H]1CC[C@@H](n2c(-c3ccc4cnccc4c3)nc3ccc(C(=O)NCc4cccc(C(N)=O)c4)cc32)C1 | binding | competition with immobilised ligand | 1 µM | 100%
CCCOc1ccc([C@@H]2[C@@H](C(=O)O)[C@H](c3ccc4c(c3)OCO4)CN2CC(=O)Nc2c(CC)cccc2CC)cc1 | cell-free assay | competition with immobilised ligand | 1 µM | 100%
C[C@@H](c1ccc(-n2cnc3c(N)ncnc32)cc1)N1CCc2nn(C)c(Cc3ccccc3)c2C1=O | binding | competition with immobilised ligand | 0.1 µM | 58%
CS(=O)(=O)NCC[C@H](NC(=O)c1cncc2c1cnn2-c1ccc(F)cc1)c1ccnc(S(C)(=O)=O)c1 | cell-free assay | competition with immobilised ligand | 1 µM | 88%
COc1cnc(Nc2cccc(S(N)(=O)=O)c2)nc1N1CCN(c2ccccc2)C(=O)C1 | binding | competition with immobilised ligand | 1 µM | 100%
